Data on seven compounds can be found in PMC3228362 (Biochemistry, 2011).

Values joined by “and” are separate entries in the source; they are usually repeats but may differ in a detail not shown here. Equal entries are not always repeated. Where two headings read alike, the source gives them in different places. Marks after values point to notes of the source that are not given here. Bounds are passed on as bounds.

Assay [1] has as its system T4 exo^- DNA polymerase. The settings on record: opposite template 2AP, long A+T-rich DNA 1, cited from earlier work.
For assay [2], the target named is T1, RB69 Y567A exo^- DNA polymerase (Escherichia phage RB69, UniProt Q38087, D222A/D327A/Y567A). Format: biochemical, bacteriophage RB69. The gist of the method: (§1)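 Single-turnover rapid chemical quench at 22 °C in 66 mM Tris-HCl pH 7.5. Final concentrations were 100 nM 5′-32P-labeled DNA, 1 μM polymerase, 10 mM MgCl2 and varying dNTP. Reactions were quenched with 0.5 M EDTA. Products were resolved on 20% acrylamide/8 M urea gels and quantified by phosphorimaging. Data were fit to a single exponential.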

The target of assay [3] is T2, RB69 exo^- DNA polymerase (D222A/D327A, wild type) (Escherichia phage RB69, UniProt Q38087, D222A/D327A). Format: biochemical, bacteriophage RB69. The conditions noted are these: opposite template 2AP; for Kd: read-out: Kdincorp, app. The gist of the method: as §1
The test system of assay [4] is T4 exo^- DNA polymerase. Briefly: Nucleotide incorporation opposite template 2AP. The class given is biochemical, bacteriophage T4. The conditions noted are these: for kpol / Kdincorp: long A+T-rich DNA 1, from data of ref 13.
Assay [5] addresses T2, RB69 exo^- DNA polymerase (D222A/D327A, wild type). Briefly: Nucleotide binding opposite template 2AP. On the set-up: species or system bacteriophage RB69. The settings on record: for Kd: read-out: Kdbind, opposite template 2AP. The gist of the method:
(§2)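 Chain-terminated (dideoxy) 2AP-labeled primer-template DNA at 200 nM with a 2 to 2.5-fold excess of polymerase, in 25 mM HEPES pH 7.6, 50 mM NaCl, 1 mM DTT and 10 mM MgCl2. Nucleotide was added incrementally. Excitation was at 315 nm and emission was scanned from 330 to 450 nm with 2 nm band-pass, at 20 °C. Kd was taken from the fluorescence quench curves.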

Assay [6] has as its target T1, RB69 Y567A exo^- DNA polymerase. Briefly: Nucleotide binding opposite template 2AP. The settings on record: for Kd: opposite template 2AP. On the set-up: species or system bacteriophage RB69. The gist of the method: as §2
Assay [7] deals with T4 exo^- DNA polymerase. The settings on record: cited from earlier work.
Assay [8] has as its system T4 exo^- DNA polymerase. Briefly: Nucleotide binding opposite template 2AP. On the set-up: species or system bacteriophage T4. The conditions noted are these: for Kd: opposite template 2AP.
Another assay relates to DNA polymerase α. The conditions noted are these: cited from earlier work.
Setting [9] is: A+T- and G+C-rich DNAs (Table 1).
The mark [10] stands for this setting: opposite template 2AP, long A+T-rich DNA 1.
Setting [11] is: opposite template 2AP, long G+C-rich DNA 2.
Setting [12] is: opposite template 2AP, short A+T-rich DNA 3.
Setting [13] is: opposite template 2AP, short G+C-rich DNA 4.
The mark [14] stands for this setting: read-out: Kdincorp, app, opposite template 2AP, long A+T-rich DNA 1.
The mark [15] stands for this setting: read-out: Kdincorp, app, opposite template 2AP, short A+T-rich DNA 3.
Where [16] appears, read: read-out: Kdincorp, app, opposite template 2AP, short G+C-rich DNA 4.
Where [17] appears, read: read-out: Kdbind, long A+T-rich DNA 1.
[18] abbreviates: read-out: Kdbind, long G+C-rich DNA 2.
Setting [19] is: read-out: Kd (Table 3), DNA 1, conditions as Table 1.

T2 sequence (Q38087 whole entry D222A/D327A): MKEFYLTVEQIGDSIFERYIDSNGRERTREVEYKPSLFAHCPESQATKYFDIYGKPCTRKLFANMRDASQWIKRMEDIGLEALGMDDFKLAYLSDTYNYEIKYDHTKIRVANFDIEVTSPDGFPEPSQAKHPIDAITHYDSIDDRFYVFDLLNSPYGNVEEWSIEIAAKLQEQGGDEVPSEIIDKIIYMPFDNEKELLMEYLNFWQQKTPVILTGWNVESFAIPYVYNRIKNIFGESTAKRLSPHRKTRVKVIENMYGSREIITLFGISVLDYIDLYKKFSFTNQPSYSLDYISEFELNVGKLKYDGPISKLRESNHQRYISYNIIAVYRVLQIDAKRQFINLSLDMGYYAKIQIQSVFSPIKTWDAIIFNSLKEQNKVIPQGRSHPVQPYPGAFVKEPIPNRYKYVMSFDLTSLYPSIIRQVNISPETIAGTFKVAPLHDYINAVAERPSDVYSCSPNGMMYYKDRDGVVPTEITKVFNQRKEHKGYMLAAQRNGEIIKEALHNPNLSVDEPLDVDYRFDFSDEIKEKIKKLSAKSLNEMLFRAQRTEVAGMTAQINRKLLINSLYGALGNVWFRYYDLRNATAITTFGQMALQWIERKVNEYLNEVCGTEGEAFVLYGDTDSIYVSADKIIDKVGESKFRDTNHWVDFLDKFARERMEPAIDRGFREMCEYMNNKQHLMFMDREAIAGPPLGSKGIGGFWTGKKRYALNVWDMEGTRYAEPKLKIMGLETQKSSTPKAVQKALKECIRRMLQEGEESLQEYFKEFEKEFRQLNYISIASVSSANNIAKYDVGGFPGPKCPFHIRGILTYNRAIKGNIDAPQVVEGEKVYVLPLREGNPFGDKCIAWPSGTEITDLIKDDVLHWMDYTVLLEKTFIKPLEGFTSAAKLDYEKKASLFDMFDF
T1 sequence (Q38087 whole entry D222A/D327A/Y567A): as the sequence (Q38087 whole entry D222A/D327A) above, with Y567A counted along it

For the compound `Nc1ccn([C@H]2C[C@H](O)[C@@H](COP(=O)(O)O)O2)c(=O)n1` [dCMP], the “kpol (overall nucleotide incorporation rate)” value is 2.3 ± 0.1 s^−1 ^a in the assay with T4 exo^- DNA polymerase [1]; 6.4 ± 0.6 s⁻¹ in [2] (setting [10]); about 6 s⁻¹ in [2] (setting [11]); 9.3 ± 0.7 s⁻¹ in assay [2] (setting [12]); “slow ^c” in [3] (short A+T-rich DNA 3); “slow ^c” in assay [3] (short G+C-rich DNA 4). In addition, the kpol in assay [2] (setting [9]) is given as ~ 6 s^−1. The “kpol, fold lower than for incorporation of dTMP” value in [2] (setting [9]) is reported as over 30 fold. In addition, the “kpol/Kd incorporation ratio (efficiency of misincorporation)” value in assay [2] (longer and shorter A+T-rich DNA substrates) lay within 30000 to 40000 M⁻¹ s⁻¹; in [2] (longer and shorter G+C-rich DNA substrates), 3000 to 7000 M⁻¹ s⁻¹. The “kpol / Kdincorp” value in assay [2] (setting [10]) was 40000 M⁻¹ s⁻¹; in assay [2] (setting [11]), about 3000 M⁻¹ s⁻¹; in assay [2] (setting [12]), 30000 M⁻¹ s⁻¹; in assay [2] (setting [13]) it was 7000 M⁻¹ s⁻¹; in [3] (short A+T-rich DNA 3), under 1000 to 3000 M⁻¹ s⁻¹; in assay [3] (short G+C-rich DNA 4) it was under 1000 to 3000 M⁻¹ s⁻¹. Also, the “kpol / Kdincorp” value in the assay on T4 exo^- DNA polymerase [4] was under 0.0008 µM⁻¹ s⁻¹. Further, the Kd in assay [2] (read-out: Kd,app for incorporation, shorter A+T- and G+C-rich DNAs (Table 2)) is 300 to 360 µM; in assay [2] (setting [14]), ~170 µM and 170 µM; in assay [2] (setting [15]), 298 ± 65 µM; in assay [2] (setting [16]) it was 361 ± 52 µM.
`Nc1ccn([C@H]2C[C@H](O)[C@@H](COP(=O)(O)OP(=O)(O)OP(=O)(O)O)O2)c(=O)n1` [dCTP]: the “discrimination against binding compared to dTTP, factor” value (in assay [5] (30 μM compared to 3 mM); in the assay with T4 exo^- DNA polymerase [8] (30 μM compared to 3 mM)) was at least 100 throughout. For the same compound, the entries for the “Kd for binding, fold higher than Kd for dTTP binding” value in assay [6] (A+T-rich DNA substrate (DNA 1)) and in assay [6] (G+C-rich DNA (DNA 2)) were under 3 fold and over 20 fold, respectively. Moreover, the Kd in assay [6] (setting [17]) is 24.8 ± 2.1 µM; in assay [6] (setting [18]), ~317 µM and 317 µM; in assay [6] (read-out: Kdbind, short A+T-rich DNA 3), ~53 µM and 53 µM; in [6] (read-out: Kdbind, short G+C-rich DNA 4), ~373 µM and 373 µM; on T4 exo^- DNA polymerase [7] (read-out: Kd for binding opposite template 2AP), at least 3000 µM. Further, the “inhibition of dTTP binding” value with T4 exo^- DNA polymerase [7] was “not an inhibitor of dTTP binding”.
Consider `Cc1cc(C2CC(O)C(COP(=O)(O)OP(=O)(O)OP(=O)(O)O)O2)c(F)cc1F` (centres unmarked) [dFTP, difluorotoluene deoxynucleoside triphosphate], for which the “quench of 2AP fluorescence” value in the assay with T4 exo^- DNA polymerase [7] (at concentrations <150 μM, T4 DNA pol binary complexes) is given as “does not quench 2AP fluorescence”. In addition, the inhibitory constant (Ki) (as a rule, a dissociation constant, usually derived from enzyme kinetics or from competition with a known ligand) on T4 exo^- DNA polymerase [7] (read-out: Ki (competitive inhibitor of dTTP-Mg^2+-induced quenching), T4 DNA pol binary complexes) is about 68 µM.
In the case of `Cc1cn([C@H]2C[C@H](O)[C@@H](COP(=O)(O)O)O2)c(=O)[nH]c1=O` [dTMP], the “kpol (overall nucleotide incorporation rate)” value is 165 ± 3 s^−1 ^a with T4 exo^- DNA polymerase [1]; 240 ± 11 s⁻¹ in assay [2] (setting [10]); 190 ± 11 s⁻¹ in [2] (setting [11]); 289 ± 9 s⁻¹ in [2] (setting [12]); 233 ± 27 s⁻¹ in assay [2] (setting [13]); 379 ± 28 s⁻¹ in [3] (short A+T-rich DNA 3). Besides, in [3] (short G+C-rich DNA 4), the “kpol (overall nucleotide incorporation rate)” value came out at 201 ± 16 s⁻¹. Besides, the Kd on T4 exo^- DNA polymerase [1] (read-out: Kdincorp, app) was 367 ± 36 µM; in assay [2] (setting [14]) it was ~16 µM and 16 µM; in assay [2] (read-out: Kdincorp, app, opposite template 2AP, long G+C-rich DNA 2), 180 ± 75 µM; in assay [2] (setting [15]), 67.3 ± 8 µM; in assay [2] (setting [16]), 263 ± 78 µM; in assay [3] (short A+T-rich DNA 3), 114 ± 26 µM. Besides, in assay [3] (short G+C-rich DNA 4), the Kd is 200 ± 45 µM. Also, the kpol in [2] (setting [9]) is recorded as ~ 200 s^−1. Further, the “preference for dTMP over dCMP incorporation” value is ~ 300 fold and > 300 fold in [2] (longer DNA substrates (Table 1)); ~ 100 fold and > 100 fold in [2] (shorter DNAs (Table 2)). For the same compound, the “dTMP/dCMP (ratio of kpol / Kdincorp)” value in [2] (setting [10]) is 375; in assay [2] (setting [11]) it was 333; in assay [2] (setting [12]), 143; in [2] (setting [13]) it was 129; in assay [3] (short A+T-rich DNA 3), over 1000; in assay [3] (short G+C-rich DNA 4) it was over 1000. Further, in the assay with T4 exo^- DNA polymerase [4] (long A+T-rich DNA 1), the “dTMP/dCMP (ratio of kpol / Kdincorp)” value is reported as over 560. The “kpol / Kdincorp” value in [2] (setting [10]) came out at 1.5e+07 M⁻¹ s⁻¹; in assay [2] (setting [11]) it was 1e+06 M⁻¹ s⁻¹; in assay [2] (setting [12]) it was 4.3e+06 M⁻¹ s⁻¹; in [2] (setting [13]), 900000 M⁻¹ s⁻¹; in assay [3] (short A+T-rich DNA 3) it was 3.3e+06 M⁻¹ s⁻¹; in [3] (short G+C-rich DNA 4), 1e+06 M⁻¹ s⁻¹. Further, the “kpol / Kdincorp” value in the assay with T4 exo^- DNA polymerase [4] is on record as 0.45 ^f μM^−1 s^−1. The “incorporation opposite template 2AP favored over incorporation of dCMP” value with DNA polymerase α is 20- to 25 fold.
On to `Cc1cn([C@H]2C[C@H](O)[C@@H](COP(=O)(O)OP(=O)(O)OP(=O)(O)O)O2)c(=O)[nH]c1=O` [dTTP], for which the Kd in assay [5] (long A+T-rich DNA 1) was 31.1 ± 0.9 µM; in [5] (long G+C-rich DNA 2), 30 ± 0.4 µM; in assay [6] (setting [17]), 9.2 ± 0.8 µM; in [6] (setting [18]) it was 15.1 ± 1.4 µM; on T4 exo^- DNA polymerase [7] (read-out: Kdbind, opposite template 2AP, long A+T-rich DNA 1), ~35 µM and 35 µM; at T4 exo^- DNA polymerase [8] (setting [18]), 28.7 ± 0.6 µM. Besides, the “kpol (rate of nucleotide binding)” value is listed as “rapid ^a” in the assay on T4 exo^- DNA polymerase [7] (long A+T-rich DNA 1, rapid = within dead time of stopped flow instrument) and “rapid” in the assay on T4 exo^- DNA polymerase [8] (long G+C-rich DNA 2).
Turning to `O=c1ccn([C@H]2C[C@H](O)[C@@H](COP(=O)(O)OP(=O)(O)OP(=O)(O)O)O2)c(=O)[nH]1` [dUTP], the Kd in assay [6] (setting [19]) was 21 ± 1 µM; on T4 exo^- DNA polymerase [8] (setting [19]) it was 74.1 ± 2 µM.
The corresponding values for `O=c1ccn([C@@H]2O[C@H](COP(=O)(O)OP(=O)(O)OP(=O)(O)O)[C@@H](O)[C@H]2O)c(=O)[nH]1` [rUTP] are 522 ± 55 µM and over 3000 µM.
